Series [1] relates to MDA-MB-231. Put plainly: Antiproliferative activity against human MDA-MB-231 cells assessed as reduction in cell viability incubated for 72 hrs by cell-titer glo assay relative to control. It is filed as functional. The gist of the method:
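Cells seeded at 2000 cells/well, dosed next day with a range of concentrations (DMSO 0.2% as control), 72 h exposure, viability read by CellTiter-Glo luminescence. Dose–response curves and GR values derived with the online GR calculator. Two independent experiments, each in technical triplicate.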

Series [2] can be described thus: Half life in B6 mouse at 5 mg/kg, ip. It is filed as ADME, organism-based. The following applies: in vivo. The procedure, abridged: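 PK in B6 mice. Single 5 mg/kg intraperitoneal dose in 5% DMSO/95% D5W. Half-life and AUC reported.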
In series [3] the test system is Tyrosine-protein kinase ABL1 (Homo sapiens), P00519 [T315I]. Put plainly: Binding affinity to human phosphorylated ABL1 T315I mutant (S229 to K512 residues) expressed in mammalian expression system assessed as residual binding level at 1 uM by Kinomescan method relative to control. The gist of the method:
(§1)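 Active-site-directed KinomeScan competition binding panel covering 468 kinases, compound tested at 1 μM. Each readout is the kinase signal remaining with compound, expressed as a percentage of the DMSO control. […]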

Series [4] deals with Macrophage colony-stimulating factor 1 receptor (Homo sapiens) (UniProt P07333). The experiment in a line: Binding affinity to wild-type human partial length CSF1R (I564 to S939 residues) expressed in bacterial expression system assessed as residual binding level at 1 uM by Kinomescan method relative to control. The gist of the method:
(§2)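 Active-site-directed competition binding panel of 468 kinases (KinomeScan), compound at 1 μM. The read-out is kinase remaining bound, given as a percentage of the DMSO control. […]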

Series [5] deals with Tyrosine-protein kinase CSK (Homo sapiens) (UniProt P41240). The experiment in a line: Binding affinity to wild-type human full length CSK (M1 to L450 residues) expressed in bacterial expression system assessed as residual binding level at 1 uM by Kinomescan method relative to control. The procedure, abridged: (§3)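 KinomeScan, an active site-directed competition binding panel of 468 kinases. The test compound was at 1 μM. The readout is remaining kinase binding as a percentage of the DMSO control. Scores above 35% were treated as weak binding and not listed.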
Chain of Tyrosine-protein kinase CSK (Homo sapiens) (P41240 2-450 limits assumed): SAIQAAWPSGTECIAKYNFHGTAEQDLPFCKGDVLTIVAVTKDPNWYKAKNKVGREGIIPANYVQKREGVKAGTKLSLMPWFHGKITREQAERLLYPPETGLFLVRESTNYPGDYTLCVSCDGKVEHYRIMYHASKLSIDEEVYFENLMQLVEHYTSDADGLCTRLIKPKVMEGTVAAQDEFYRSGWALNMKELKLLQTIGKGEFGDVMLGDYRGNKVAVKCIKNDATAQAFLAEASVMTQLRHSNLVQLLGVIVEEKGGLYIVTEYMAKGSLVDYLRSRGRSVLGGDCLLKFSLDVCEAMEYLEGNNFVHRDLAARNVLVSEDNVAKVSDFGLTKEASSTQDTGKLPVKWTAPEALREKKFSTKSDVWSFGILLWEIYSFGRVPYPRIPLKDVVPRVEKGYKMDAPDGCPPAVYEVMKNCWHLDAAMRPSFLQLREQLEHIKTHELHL

For series [6], the target named is Mitogen-activated protein kinase 7 (Homo sapiens) (UniProt Q13164). Put plainly: Binding affinity to wild-type human partial length ERK5 (M1 to A409 residues) expressed in bacterial expression system assessed as residual binding level at 1 uM by Kinomescan method relative to control.
For series [7], the system named is Fibroblast growth factor receptor 3 (Homo sapiens), P22607 [G697C]. Put plainly: Binding affinity to human partial length FGFR3 G697C mutant (R442 to S771 residues) expressed in bacterial expression system assessed as residual binding level at 1 uM by Kinomescan method relative to control. The gist of the method: (§4)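 KinomeScan active site-directed competition binding panel (468 kinases), compound tested at 1 μM. Result expressed as remaining kinase signal versus DMSO control (percent of control).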

Series [8] concerns the target G protein-coupled receptor kinase 4 (Homo sapiens) (UniProt P32298). The experiment in a line: Binding affinity to wild-type human full length GRK4 (M1 to C578 residues) expressed in bacterial expression system assessed as residual binding level at 1 uM by Kinomescan method relative to control. The gist of the method:
as §1

For series [9], the target named is Homeodomain-interacting protein kinase 1 (Homo sapiens) (UniProt Q86Z02). Put plainly: Binding affinity to wild-type human partial length HIPK1 (M146 to I555 residues) expressed in mammalian expression system assessed as residual binding level at 1 uM by Kinomescan method relative to control.
Chain of Homeodomain-interacting protein kinase 1 (Homo sapiens) (Q86Z02 whole entry, looked up, the tested form may be a part): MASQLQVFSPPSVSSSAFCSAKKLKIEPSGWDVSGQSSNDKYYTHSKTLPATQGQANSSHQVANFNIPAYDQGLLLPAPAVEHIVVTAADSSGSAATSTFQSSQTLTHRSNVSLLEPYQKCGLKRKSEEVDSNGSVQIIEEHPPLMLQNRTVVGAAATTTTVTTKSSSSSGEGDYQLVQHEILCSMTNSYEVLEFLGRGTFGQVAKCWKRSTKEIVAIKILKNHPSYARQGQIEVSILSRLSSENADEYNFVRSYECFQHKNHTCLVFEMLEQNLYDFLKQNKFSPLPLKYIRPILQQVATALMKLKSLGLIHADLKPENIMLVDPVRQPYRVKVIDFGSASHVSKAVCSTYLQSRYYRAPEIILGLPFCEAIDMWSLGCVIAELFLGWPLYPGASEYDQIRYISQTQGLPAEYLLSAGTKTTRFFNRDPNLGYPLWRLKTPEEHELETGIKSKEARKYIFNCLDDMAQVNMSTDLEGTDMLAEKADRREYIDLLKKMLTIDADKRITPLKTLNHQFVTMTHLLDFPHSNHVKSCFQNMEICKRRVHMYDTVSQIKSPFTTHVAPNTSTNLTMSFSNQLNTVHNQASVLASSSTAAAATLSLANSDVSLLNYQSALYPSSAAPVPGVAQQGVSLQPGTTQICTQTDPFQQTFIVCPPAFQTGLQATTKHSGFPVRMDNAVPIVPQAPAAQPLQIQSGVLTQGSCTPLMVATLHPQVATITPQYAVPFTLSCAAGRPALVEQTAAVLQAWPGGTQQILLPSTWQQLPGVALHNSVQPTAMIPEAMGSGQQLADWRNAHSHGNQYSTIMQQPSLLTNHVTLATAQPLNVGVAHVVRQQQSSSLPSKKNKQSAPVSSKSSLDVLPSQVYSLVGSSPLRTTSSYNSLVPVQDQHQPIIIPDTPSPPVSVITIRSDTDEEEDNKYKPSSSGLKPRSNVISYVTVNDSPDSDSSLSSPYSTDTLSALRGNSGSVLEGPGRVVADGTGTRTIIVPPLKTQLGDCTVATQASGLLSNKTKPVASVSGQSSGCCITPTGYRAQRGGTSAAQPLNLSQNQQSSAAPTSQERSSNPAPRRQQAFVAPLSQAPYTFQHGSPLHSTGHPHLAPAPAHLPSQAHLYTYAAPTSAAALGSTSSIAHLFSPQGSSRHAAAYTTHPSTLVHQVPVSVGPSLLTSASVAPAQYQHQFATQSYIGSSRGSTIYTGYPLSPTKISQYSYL
Series [10] concerns the target Interleukin-1 receptor-associated kinase 4 (Homo sapiens) (UniProt Q9NWZ3). Put plainly: Binding affinity to wild-type human partial length IRAK4 (M1 to S460 residues) expressed in mammalian expression system assessed as residual binding level at 1 uM by Kinomescan method relative to control.
Series [11] deals with MAP/microtubule affinity-regulating kinase 4 (Homo sapiens) (UniProt Q96L34). The experiment in a line: Binding affinity to wild-type human partial length MARK4 (K29 to G340 residues) expressed in bacterial expression system assessed as residual binding level at 1 uM by Kinomescan method relative to control.
In series [12] the target is Microtubule-associated serine/threonine-protein kinase 1 (Homo sapiens) (UniProt Q9Y2H9). The experiment in a line: Binding affinity to wild-type human partial length MAST1 (S346 to V730 residues) expressed in mammalian expression system assessed as residual binding level at 1 uM by Kinomescan method relative to control. The gist of the method:
as §2

For series [13], the system named is Hepatocyte growth factor receptor (Homo sapiens), P08581 [M1250T]. The experiment in a line: Binding affinity to human partial length MET M1250T mutant (D1010 to S1367 residues) expressed in bacterial expression system assessed as residual binding level at 1 uM by Kinomescan method relative to control. The procedure, abridged:
as §4

Series [14] addresses Mitogen-activated protein kinase 14 (Homo sapiens) (UniProt Q16539). The experiment in a line: Binding affinity to wild-type human full length p38-alpha (M1 to S360 residues) expressed in bacterial expression system assessed as residual binding level at 1 uM by Kinomescan method relative to control. The procedure, abridged:
as §3

The target of series [15] is Serine/threonine-protein kinase pim-2 (Homo sapiens) (UniProt Q9P1W9). Put plainly: Binding affinity to wild-type human partial length PIM2 (M1 to E291 residues) expressed in bacterial expression system assessed as residual binding level at 1 uM by Kinomescan method relative to control.
Chain of Serine/threonine-protein kinase pim-2 (Homo sapiens) (Q9P1W9 whole entry, looked up, the tested form may be a part): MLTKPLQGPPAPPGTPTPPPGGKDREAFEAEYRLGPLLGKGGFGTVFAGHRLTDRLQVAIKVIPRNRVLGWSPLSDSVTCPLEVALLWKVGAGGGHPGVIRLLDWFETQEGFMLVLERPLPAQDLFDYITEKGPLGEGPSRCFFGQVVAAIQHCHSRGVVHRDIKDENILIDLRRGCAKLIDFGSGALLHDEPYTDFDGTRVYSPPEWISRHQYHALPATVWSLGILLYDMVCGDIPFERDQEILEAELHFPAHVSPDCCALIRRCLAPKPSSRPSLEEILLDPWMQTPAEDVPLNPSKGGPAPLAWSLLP
Series [16] deals with Serine/threonine-protein kinase SIK3 (Homo sapiens) (UniProt Q9Y2K2). Put plainly: Binding affinity to wild-type human partial length QSK (A90 to L395 residues) expressed in mammalian expression system assessed as residual binding level at 1 uM by Kinomescan method relative to control. The procedure, abridged: as §2
Series [17] deals with Serine/threonine-protein kinase SBK1 (Homo sapiens) (UniProt Q52WX2). The experiment in a line: Binding affinity to wild-type human partial length SBK1 (P23 to P348 residues) expressed in mammalian expression system assessed as residual binding level at 1 uM by Kinomescan method relative to control.
Chain of Serine/threonine-protein kinase SBK1 (Homo sapiens) (Q52WX2 whole entry, the tested form may be a part): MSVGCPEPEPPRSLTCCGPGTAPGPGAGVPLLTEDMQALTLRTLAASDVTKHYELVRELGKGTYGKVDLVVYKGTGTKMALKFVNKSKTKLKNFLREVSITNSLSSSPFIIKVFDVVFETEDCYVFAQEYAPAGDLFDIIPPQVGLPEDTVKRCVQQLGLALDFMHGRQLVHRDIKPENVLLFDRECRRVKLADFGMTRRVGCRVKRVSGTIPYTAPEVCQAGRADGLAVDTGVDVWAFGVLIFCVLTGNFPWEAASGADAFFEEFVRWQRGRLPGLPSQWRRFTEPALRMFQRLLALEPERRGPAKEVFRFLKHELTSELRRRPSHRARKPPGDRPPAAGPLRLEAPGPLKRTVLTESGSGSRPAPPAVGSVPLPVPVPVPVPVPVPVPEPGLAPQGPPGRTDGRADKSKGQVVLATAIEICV
Series [18] concerns the target Tyrosine-protein kinase SYK (Homo sapiens) (UniProt P43405). Put plainly: Binding affinity to wild-type human partial length SYK (D354 to N635 residues) expressed in bacterial expression system assessed as residual binding level at 1 uM by Kinomescan method relative to control.
Series [19] deals with High affinity nerve growth factor receptor (Homo sapiens) (UniProt P04629). Put plainly: Binding affinity to wild-type human partial length TRKA (G475 to G790 residues) expressed in mammalian expression system assessed as residual binding level at 1 uM by Kinomescan method relative to control.
The target of series [20] is NT-3 growth factor receptor (Homo sapiens) (UniProt Q16288). The experiment in a line: Binding affinity to wild-type human partial length TRKC (Q531 to G825 residues) expressed in mammalian expression system assessed as residual binding level at 1 uM by Kinomescan method relative to control.
For series [21], the target named is Dual specificity protein kinase TTK (Homo sapiens) (UniProt P33981). The experiment in a line: Binding affinity to wild-type human partial length TTK (N505 to V798 residues) expressed in bacterial expression system assessed as residual binding level at 1 uM by Kinomescan method relative to control. The procedure, abridged:
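Active site-directed competition binding panel (KinomeScan, 468 kinases). Test compound at 1 μM. Read-out is kinase binding remaining versus DMSO control, expressed as percent of control. Scores above 35% are treated as weak binding.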

This is an account of results in ChEMBL document CHEMBL4354843, “Structure-Based Design of a Potent and Selective Covalent Inhibitor for SRC Kinase That Targets a P-Loop Cysteine” (J Med Chem, 2020).

Chain of Mitogen-activated protein kinase 14 (Homo sapiens) (Q16539 whole entry, the tested form may be a part): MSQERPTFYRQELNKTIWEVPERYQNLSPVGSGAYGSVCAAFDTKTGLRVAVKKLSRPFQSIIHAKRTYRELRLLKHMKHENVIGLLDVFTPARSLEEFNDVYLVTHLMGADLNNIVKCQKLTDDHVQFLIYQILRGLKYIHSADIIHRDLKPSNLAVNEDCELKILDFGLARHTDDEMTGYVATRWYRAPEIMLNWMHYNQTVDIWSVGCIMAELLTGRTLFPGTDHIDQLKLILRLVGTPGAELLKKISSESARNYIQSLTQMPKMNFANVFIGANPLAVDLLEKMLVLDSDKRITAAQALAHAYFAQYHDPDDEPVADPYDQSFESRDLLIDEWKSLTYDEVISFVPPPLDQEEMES
Chain of Interleukin-1 receptor-associated kinase 4 (Homo sapiens) (Q9NWZ3 whole entry, the tested form may be a part): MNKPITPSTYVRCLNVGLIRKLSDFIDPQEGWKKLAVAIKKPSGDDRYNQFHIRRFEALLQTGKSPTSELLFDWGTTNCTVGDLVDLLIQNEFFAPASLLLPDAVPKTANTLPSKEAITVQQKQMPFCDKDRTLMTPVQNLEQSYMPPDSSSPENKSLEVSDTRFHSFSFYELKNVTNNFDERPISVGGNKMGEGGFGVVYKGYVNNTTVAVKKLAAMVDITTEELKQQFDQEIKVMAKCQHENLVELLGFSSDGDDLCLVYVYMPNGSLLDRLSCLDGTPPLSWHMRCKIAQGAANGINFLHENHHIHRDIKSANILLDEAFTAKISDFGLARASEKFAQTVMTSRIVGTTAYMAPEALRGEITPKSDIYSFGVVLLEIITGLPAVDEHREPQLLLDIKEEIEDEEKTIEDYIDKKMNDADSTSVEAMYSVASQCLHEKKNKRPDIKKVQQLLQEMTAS
Chain of Macrophage colony-stimulating factor 1 receptor (Homo sapiens) (P07333 whole entry, the tested form may be a part): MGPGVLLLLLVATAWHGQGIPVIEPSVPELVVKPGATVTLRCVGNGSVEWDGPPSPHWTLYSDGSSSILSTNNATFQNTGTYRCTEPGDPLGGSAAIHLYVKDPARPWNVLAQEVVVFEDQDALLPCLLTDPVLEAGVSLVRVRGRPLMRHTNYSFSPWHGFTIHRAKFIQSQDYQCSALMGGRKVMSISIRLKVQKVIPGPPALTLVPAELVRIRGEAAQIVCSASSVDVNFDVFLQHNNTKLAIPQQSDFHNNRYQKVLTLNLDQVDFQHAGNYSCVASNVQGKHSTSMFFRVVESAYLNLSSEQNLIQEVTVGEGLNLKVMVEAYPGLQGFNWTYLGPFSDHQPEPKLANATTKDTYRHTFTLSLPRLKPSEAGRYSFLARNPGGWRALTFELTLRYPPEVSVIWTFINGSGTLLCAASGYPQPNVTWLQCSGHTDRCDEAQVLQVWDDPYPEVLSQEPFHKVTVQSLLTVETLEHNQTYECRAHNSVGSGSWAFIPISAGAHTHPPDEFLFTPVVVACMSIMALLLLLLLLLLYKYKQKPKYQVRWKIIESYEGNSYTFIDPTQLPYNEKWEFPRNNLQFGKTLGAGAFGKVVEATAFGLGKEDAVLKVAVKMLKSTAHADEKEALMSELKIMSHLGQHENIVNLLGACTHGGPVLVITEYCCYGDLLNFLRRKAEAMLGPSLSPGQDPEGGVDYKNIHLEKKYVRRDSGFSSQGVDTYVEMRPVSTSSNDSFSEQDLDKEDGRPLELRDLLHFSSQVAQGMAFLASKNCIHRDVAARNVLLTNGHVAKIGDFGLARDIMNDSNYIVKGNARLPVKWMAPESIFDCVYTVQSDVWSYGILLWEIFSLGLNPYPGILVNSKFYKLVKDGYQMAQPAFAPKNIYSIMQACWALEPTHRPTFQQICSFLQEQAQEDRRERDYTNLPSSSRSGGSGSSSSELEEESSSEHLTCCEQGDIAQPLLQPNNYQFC
Chain of Dual specificity protein kinase TTK (Homo sapiens) (P33981 whole entry, the tested form may be a part): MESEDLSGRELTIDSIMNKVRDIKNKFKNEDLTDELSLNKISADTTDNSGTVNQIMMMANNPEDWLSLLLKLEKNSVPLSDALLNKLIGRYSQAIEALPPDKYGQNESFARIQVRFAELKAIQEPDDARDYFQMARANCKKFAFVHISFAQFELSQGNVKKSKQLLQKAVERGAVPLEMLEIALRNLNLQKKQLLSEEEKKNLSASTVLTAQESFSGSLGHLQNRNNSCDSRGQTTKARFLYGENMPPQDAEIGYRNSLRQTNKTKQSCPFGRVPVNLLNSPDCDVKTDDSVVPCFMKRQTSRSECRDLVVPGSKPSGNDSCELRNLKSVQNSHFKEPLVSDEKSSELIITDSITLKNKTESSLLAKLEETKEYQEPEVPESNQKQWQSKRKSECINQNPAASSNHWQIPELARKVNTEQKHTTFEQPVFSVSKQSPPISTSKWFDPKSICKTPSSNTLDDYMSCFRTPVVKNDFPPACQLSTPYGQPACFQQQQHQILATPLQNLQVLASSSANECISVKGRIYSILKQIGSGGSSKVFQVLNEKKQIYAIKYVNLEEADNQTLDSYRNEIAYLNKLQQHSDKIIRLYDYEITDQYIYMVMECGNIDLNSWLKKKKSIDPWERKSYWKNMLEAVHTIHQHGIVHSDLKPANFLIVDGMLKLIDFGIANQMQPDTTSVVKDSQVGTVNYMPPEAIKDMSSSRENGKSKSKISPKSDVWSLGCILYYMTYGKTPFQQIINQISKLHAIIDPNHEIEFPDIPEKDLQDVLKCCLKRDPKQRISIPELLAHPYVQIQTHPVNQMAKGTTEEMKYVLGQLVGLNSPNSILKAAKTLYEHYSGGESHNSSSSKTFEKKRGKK

As to `C=CC(=O)Nc1ccccc1Nc1nc(Nc2ccc(N3CCN(C)CC3)cc2)ncc1C(=O)Nc1c(C)cccc1Cl`, the Emax in [1] is listed as -0.4. In addition, the half-life (commonly the time in which the quantity being followed falls by half) in series [2] is 1.29 h. In addition, the Activity came to 100% in series [3]; 7.3% in series [4]; 1.3% in series [5]; 92% in series [6]; 100% in series [7]; 100% in [8]. The Activity in series [9] stood at 100%; in [10], 100%; in series [11], 95%; in [12] it was 82%; in [13] it was 100%; in series [14], 28%. Moreover, the Activity in [15] was determined as 95%; in series [16] it was 69%; in series [17] it was 100%; in series [18], 100%; in [19], 100%; in series [20] it was 100%. The Activity in [21] amounted to 94%.
